Measurements as given in ChEMBL document CHEMBL1123674, “Synthesis and antitumor activity of fluorine-substituted 4-amino-2(1H)-pyridinones and their nucleosides. 3-Deazacytosines” (J Med Chem, 1987).

Columns and labels:
[1] = test system: L1210; test: Compound was tested for mean survival time of treated mice in days / mean survival time of control mice x 100 against L1210 lymphoid leukemia cells; type: functional, Mus musculus
Summary of the method: (§1)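 CD2F1 mice in groups of six received 1 × 10⁵ L1210 lymphoid leukemia cells ip. Dosing was ip, once a day for 5 days, starting 24 h after tumor inoculation, under standard NCI protocol. %T/C = (mean survival time of treated mice in days / mean survival time of controls) × 100. Toxic deaths were excluded from the %T/C calculation.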

[2] = test system: L1210; test: Compound was tested for the concentration required to inhibit the growth rate of the control L1210 cells by 50%; Value ranges from 2.60-4.71; type: functional; conditions: Mus musculus, read-out: ID50 (the source's name)
[3] = test system: P388; test: Compound was tested for mean survival time of treated mice in days / mean survival time of control mice x 100 against P388 lymphoid leukemia cells; Inactive; type: functional, Mus musculus
[4] = test system: L1210; test: Antitumor activity against L1210 lymphoid leukemia in CD2F1 mice at 100 mg/injection and measured as mean weight change (days 5 minus 1) of treated mice minus mean weight change of control mice before second treatment was reported; type: functional, Mus musculus
Summary of the method: (§2)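 CD2F1 mice, in groups of six, were inoculated ip with 1 × 10⁵ L1210 lymphoid leukemia cells. Dosing was ip once daily for 5 days, starting 24 h after inoculation. Toxicity was scored as the mean weight change of treated mice (day 5 minus day 1) minus the mean weight change of control mice.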

[5] = test system: L1210; test: Antitumor activity against L1210 lymphoid leukemia in CD2F1 mice at 200 mg/injection and measured as mean weight change (days 5 minus 1) of treated mice minus mean weight change of control mice before first treatment was reported; type: functional, Mus musculus; summary of the method: as §2
[6] = test system: L1210; test: Antitumor activity against L1210 lymphoid leukemia in CD2F1 mice at a dose of 25 mg/injection measured as difference between estimated tumor burdens before second treatment; type: functional, Mus musculus
Summary of the method: (§3)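 CD2F1 mice, in groups of six, received 1 × 10⁵ L1210 cells ip and were dosed ip once daily for 5 days from 24 h after inoculation. Net cell kill is the estimated change in tumor burden from before the first dose to just after the last. It is calculated as (T − C − Rx)/3.32Td, using the tumor doubling time observed in that test and survival after the last treatment.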

[7] = test system: L1210; test: Antitumor activity against L1210 lymphoid leukemia in CD2F1 mice at 25 mg/injection and measured as mean weight change (days 5 minus 1) of treated mice minus mean weight change of control mice before second treatment was reported; type: functional, Mus musculus; summary of the method: as §2
[8] = test system: L1210; test: Antitumor activity against L1210 lymphoid leukemia in CD2F1 mice at a dose of 200 mg/injection measured as difference between estimated tumor burdens before first treatment; type: functional, Mus musculus; summary of the method: as §3
[9] = test system: L1210; test: Antitumor activity against L1210 lymphoid leukemia in CD2F1 mice at 300 mg/injection and mean weight change (days 5 minus 1) of treated mice minus mean weight change of control mice before first treatment was reported; type: functional, Mus musculus; summary of the method: as §2
[10] = test system: L1210; test: Antitumor activity against L1210 lymphoid leukemia in CD2F1 mice at […] and measured as mean survival time of treated mice in days/mean survival time of control mice x 100 before second treatment was reported; type: functional, Mus musculus
[11] = test system: L1210; test: Antitumor activity against L1210 lymphoid leukemia in CD2F1 mice at 100 mg/injection and measured as mean survival time of treated mice in days/mean survival time of control mice x 100 before second treatment was reported; type: functional, Mus musculus; summary of the method: as §1
[12] = test system: L1210; test: Antitumor activity against L1210 lymphoid leukemia in CD2F1 mice at 200 mg/injection and measured as mean survival time of treated mice in days/mean survival time of control mice x 100 before second treatment was reported; type: functional, Mus musculus; summary of the method: as §1
[13] = test system: L1210; test: Antitumor activity against L1210 lymphoid leukemia in CD2F1 mice at a dose of 100 mg/injection and difference between estimated tumor burdens before second treatment; type: functional, Mus musculus; summary of the method: as §3
[14] = test system: L1210; test: Antitumor activity against L1210 lymphoid leukemia in CD2F1 mice at 200 mg/injection and measured as mean weight change (days 5 minus 1) of treated mice minus mean weight change of control mice before second treatment was reported; type: functional, Mus musculus; summary of the method: as §2
[15] = test system: L1210; test: Antitumor activity against L1210 lymphoid leukemia in CD2F1 mice at a dose of 25 mg/injection measured as difference between estimated tumor burdens before first treatment; type: functional, Mus musculus; summary of the method: as §3
[16] = test system: L1210; test: Antitumor activity against L1210 lymphoid leukemia in CD2F1 mice at 50 mg/injection and measured as mean weight change (days 5 minus 1) of treated mice minus mean weight change of control mice before first treatment was reported; type: functional, Mus musculus; summary of the method: as §2
[17] = test system: L1210; test: Antitumor activity against L1210 lymphoid leukemia in CD2F1 mice at 300 mg/injection and measured as mean survival time of treated mice in days/mean survival time of control mice x 100 before first treatment was reported; type: functional, Mus musculus; summary of the method: as §1
[18] = test system: L1210; test: Antitumor activity against L1210 lymphoid leukemia in CD2F1 mice at a dose of 300 mg/injection measured as difference between estimated tumor burdens before first treatment; type: functional, Mus musculus; summary of the method: as §3
[19] = test system: L1210; test: Antitumor activity against L1210 lymphoid leukemia in CD2F1 mice at 25 mg/injection and measured as mean survival time of treated mice in days/mean survival time of control mice x 100 before first treatment was reported; type: functional, Mus musculus; summary of the method: as §1
[20] = test system: L1210; test: Antitumor activity against L1210 lymphoid leukemia in CD2F1 mice at a dose of 50 mg/injection measured as difference between estimated tumor burdens before second treatment; type: functional, Mus musculus; summary of the method: as §3
[21] = test system: L1210; test: Antitumor activity against L1210 lymphoid leukemia in CD2F1 mice at 25 mg/injection and measured as mean survival time of treated mice in days/mean survival time of control mice x 100 before second treatment was reported; type: functional, Mus musculus; summary of the method: as §1
[22] = test system: L1210; test: Antitumor activity against L1210 lymphoid leukemia in CD2F1 mice at 50 mg/injection and measured as mean weight change (days 5 minus 1) of treated mice minus mean weight change of control mice before second treatment was reported; type: functional, Mus musculus; summary of the method: as §2
[23] = test system: L1210; test: Antitumor activity against L1210 lymphoid leukemia in CD2F1 mice at a dose of 100 mg/injection measured as difference between estimated tumor burdens before first treatment; type: functional, Mus musculus; summary of the method: as §3
[24] = test system: L1210; test: Antitumor activity against L1210 lymphoid leukemia in CD2F1 mice at […] and measured as mean weight change (days 5 minus 1) of treated mice minus mean weight change of control mice before second treatment was reported; type: functional, Mus musculus
[25] = test system: L1210; test: Ability to inhibit growth of L1210 lymphocyte leukemia cell in culture; type: functional, cell-based; conditions: Mus musculus
[26] = test system: L1210; test: Antitumor activity against L1210 lymphoid leukemia in CD2F1 mice at 200 mg/injection and measured as mean survival time of treated mice in days/mean survival time of control mice x 100 before first treatment was reported; type: functional, Mus musculus; summary of the method: as §1
[27] = test system: L1210; test: Antitumor activity against L1210 lymphoid leukemia in CD2F1 mice at 100 mg/injection and measured as mean survival time of treated mice in days/mean survival time of control mice x 100 before first treatment was reported; type: functional, Mus musculus; summary of the method: as §1
[28] = test system: L1210; test: Antitumor activity against L1210 lymphoid leukemia in CD2F1 mice at 50 mg/injection and measured as mean survival time of treated mice in days/mean survival time of control mice x 100 before first treatment was reported; type: functional, Mus musculus; summary of the method: as §1
[29] = test system: L1210; test: Antitumor activity against L1210 lymphoid leukemia in CD2F1 mice at 50 mg/injection and measured as mean survival time of treated mice in days/mean survival time of control mice x 100 before second treatment was reported; type: functional, Mus musculus; summary of the method: as §1
[30] = test system: L1210; test: Antitumor activity against L1210 lymphoid leukemia in CD2F1 mice at 100 mg/injection and measured as mean weight change (days 5 minus 1) of treated mice minus mean weight change of control mice before first treatment was reported; type: functional, Mus musculus; summary of the method: as §2
[31] = test system: L1210; test: Antitumor activity against L1210 lymphoid leukemia in CD2F1 mice at a dose of […] measured as difference between estimated tumor burdens before second treatment; type: functional, Mus musculus
[32] = test system: L1210; test: Antitumor activity against L1210 lymphoid leukemia in CD2F1 mice at 25 mg/injection and measured as mean weight change (days 5 minus 1) of treated mice minus mean weight change of control mice before first treatment was reported; type: functional, Mus musculus; summary of the method: as §2
[33] = test system: L1210; test: Antitumor activity against L1210 lymphoid leukemia in CD2F1 mice at a dose of 50 mg/injection measured as difference between estimated tumor burdens before first treatment; type: functional, Mus musculus; summary of the method: as §3
[34] = test system: L1210; test: Compound was tested for its inhibitory activity against L1210 lymphoid leukemia; type: functional, cell-based; conditions: Mus musculus
[35] = test system: L1210; test: Compound was tested for percent increase in life span against L1210 lymphoid leukemia; type: functional, Mus musculus

Nc1ccn([C@H]2C[C@H](O)[C@@H](CO)O2)c(=O)c1F
T/C [1]: <125%

Nc1c(F)cn([C@H]2C[C@H](O)[C@@H](CO)O2)c(=O)c1F
T/C [1]: <125%

C[C@@]1(n2cc(F)c(N)c(F)c2=O)C[C@H](O)[C@@H](CO)O1
T/C [1]: <125%

Nc1c(F)cnc(O)c1F
IC50 [2]: 47.1 µM
T/C [3]: <125%

Nc1c(F)cn(C2O[C@H](CO)[C@@H](O)[C@H]2O)c(=O)c1F (stereo not given in full)
T/C [1]: <125%

Nc1ccn(C2O[C@H](CO)[C@@H](O)[C@H]2O)c(=O)c1F (stereo not given in full)
BWD [4]: -1.3
BWD [5]: -4.8
Net log kill [6]: 0.78
BWD [7]: -1
Net log kill [8]: 3.91
BWD [9]: -4.7
T/C [10]: 136%
T/C [11]: 216%
T/C [12]: 208%
Net log kill [13]: 5.54
BWD [14]: -3.4
Net log kill [15]: 1.3
BWD [16]: -1.7
T/C [17]: 230%
Net log kill [18]: 5.37
T/C [19]: 169%
Net log kill [20]: 3.01
T/C [21]: 157%
BWD [22]: -1.1
Net log kill [23]: 2.93
BWD [24]: -0.5
IC50 [25]: 10.7 µM
T/C [26]: 208%
T/C [27]: 193%
T/C [28]: 182%
T/C [29]: 185%
BWD [30]: -3
Net log kill [31]: -0.97
BWD [32]: -1
Net log kill [33]: 2.2

Nc1ncn([C@@H]2O[C@H](CO)[C@@H](O)[C@H]2O)c(=O)n1 [AZACITIDINE]
IC50 [34]: 0.409 µM

Nc1ccn([C@@H]2O[C@H](CO)[C@@H](O)[C@@H]2O)c(=O)n1 [CYTARABINE]
ILS [35]: >161%

Nc1ncn([C@H]2C[C@H](O)[C@@H](CO)O2)c(=O)n1 [DECITABINE]
IC50 [34]: 0.393 µM

Nc1ccn([C@H]2C[C@H](O)[C@@H](CO)O2)c(=O)n1 [DOXECITINE]
ILS [35]: >161%
